NPY Y2 blocker: blocks the human neuropeptide Y Y2 receptor; NPY-Y2 expressing cells, antagonist mode; inhibition, % at 2.7 µM; actives 0.99% (n = 140,000); AID 793;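 also: 0% = vehicle with agonist challenge and 100% = reference antagonist with challenge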
Target sequence (P49146 whole entry, looked up): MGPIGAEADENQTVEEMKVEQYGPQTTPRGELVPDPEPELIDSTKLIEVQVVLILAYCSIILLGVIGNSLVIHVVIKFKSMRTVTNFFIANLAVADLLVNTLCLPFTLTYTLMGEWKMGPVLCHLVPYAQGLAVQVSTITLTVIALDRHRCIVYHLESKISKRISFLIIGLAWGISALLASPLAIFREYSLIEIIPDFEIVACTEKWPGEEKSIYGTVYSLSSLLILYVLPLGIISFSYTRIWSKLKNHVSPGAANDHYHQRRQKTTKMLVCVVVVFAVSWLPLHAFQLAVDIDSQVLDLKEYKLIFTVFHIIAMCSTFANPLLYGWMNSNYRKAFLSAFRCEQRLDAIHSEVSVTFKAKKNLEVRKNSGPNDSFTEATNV
m-calpain inh: calpain II (pig) inhibition | inhibition, % at 16 µM | actives 0.37% (n = 220,000) | purified calpain II, fluorogenic peptide substrate, 30 min | AID 1236;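 active = inhibition above about 50%, limit read from the data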
Tb hexokinase: blocks Trypanosoma brucei hexokinase 1 activity | actives 0.11% (n = 220,000) | AID 1430 | inhibition, % at 10 µM | recombinant TbHK1, G6PDH-coupled NADH A340;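 active = inhibition of 50% or more in the single-dose primary screen; inactive = inhibition below 50%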
NPY2 pot ag: potentiates or activates human NPY-Y2 receptor; activation, % at 3.6 µM; actives 0.45% (n = 220,000); P49146; cells expressing NPY-Y2, potentiator/agonist read-out; in the data active = activation above about 27%;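 also: cells stimulated with NPY near EC25 plus isoproterenol at EC100; 0% = vehicle plus submaximal agonist and 100% = vehicle plus saturating agonist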
NPY-Y1 antag: NPY-Y1 (human) receptor antagonism | P25929 | HEK293-CNG Y1 cells, membrane potential fluorescence; NPY at EC95, then isoproterenol | inhibition, % at 3.6 µM | actives 1% (n = 200,000);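 active = inhibition above the campaign mean inhibition of all tested compounds plus 3 SD, cut at about 20% in these data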;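 also: 0% = DMSO wells given NPY plus isoproterenol and 100% = isoproterenol alone without NPY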
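Material: HEK293 cells with Y1 receptor plus CNG channel; times: compound incubation 1 h at room temperature, readout 45 min post-stimulation; signal: fluorescence, membrane potential probe; read-out basis: fluorescence ratio normalized to % inhibition between controls; benchmarks: full-block control isoproterenol-only wells, zero-block control NPY plus isoproterenol wells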
NPY-Y1 PAM-ag: human NPY-Y1 potentiation or agonism, primary screen. P25929. NPY-Y1 expressing cells, potentiator/agonist activation. activation, % at 3.6 µM. actives 0.37% (n = 220,000); in the data active = activation above about 33%, passing the limit was not always enough;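 also: cells stimulated with NPY at EC10 then isoproterenol at EC100; 0% = low agonist plus stimulus and 100% = saturating agonist plus stimulus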
NPY-Y1 ant conf: confirmation of human neuropeptide Y receptor Y1 antagonists; HEK293-CNG NPY-Y1, membrane potential fluorescence, cAMP; NPY challenge against isoproterenol-raised cAMP; shares compounds with NPY-Y1 antag; inhibition, % at 3.6 µM; AID 1254; actives 21% (n = 1,200); in the data active = inhibition above about 20%;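 also: 0% = vehicle with agonist plus stimulus and 100% = stimulus alone without agonist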
NPY-Y2 antag ct: human NPY-Y2 antagonism in NPY-Y1 counter-screen | shares compounds with NPY-Y1 antag | HEK293 NPY-Y2 CNG membrane potential fluorescence; cells given NPY, then isoproterenol | inhibition, % at 3.6 µM | actives 28% (n = 1,200) | AID 1255;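 also: 0% = DMSO with agonist challenge and 100% = reference antagonist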
Starred values were filed as active, the others as inactive; . = no result shown. Most compounds without a hit are left out; they make up all but 2.3% or so of the library. Rule as the data show it, unless noted: active = inhibition above about 17%; inactive = the rest.

SMILES	NPY Y2 blocker	m-calpain inh	Tb hexokinase	NPY2 pot ag	NPY-Y1 antag	NPY-Y1 PAM-ag	NPY-Y1 ant conf	NPY-Y2 antag ct
COc1ccc2c(c1)cc(C(=O)O)n2C	4	-119	-2	-1	3	-8	.	.
Cn1cnnc1SCC(=O)c1cc2ccccc2o1	.	7	-8	6	63*	14	-2	-1
C=CCN1C(=O)C(CC(=O)Nc2ccc(OCCC)cc2)N(CCCN2CCN(Cc3ccccc3)CC2)C1=S (configuration not stated)	.	13	1	13	-11	20	.	.
O=C(c1cc2sccc2n1Cc1ccc(F)cc1)N1CCCc2ccccc21	15	-5	0	-10	24*	-30	12	19*
COc1ccccc1NC(=O)Cc1noc(CSc2cc(C)c3ccccc3n2)n1	13	7	1	-18	20*	-27	9	7
COc1ccc(C(O)C(CN2CCOCC2)c2ccccc2)cc1F (configuration not stated)	2	-18	1	-3	1	2	.	.
Cc1ccc(NC(=O)OCc2cn(-c3ccc(Cl)cc3)nn2)cc1	15	-2	-7	-7	29*	-21	18	18*
O=c1cc(CN2CCc3ccccc32)c2ccc(O)cc2o1	.	-115	-15	0	1	-24	.	.
Cc1ccc(Nc2nc(N)nc(-c3oc4ccccc4c3C)n2)cc1	.	-94	-4	-30	24*	-19	6	30*
CC1=NN(Cc2c(C)nn(Cc3ccccc3)c2C)C(C)(C)C1	.	-13	-7	-15	1	-12	.	.
CC1CCCCC1NC(=O)CN1C(=O)NC(Cc2ccccc2)(Cc2ccccc2)C1=O (configuration not stated)	16	-1	-1	-25	24*	-37	31*	28*
Cc1ccc(NC(=S)N(CCN(C)C)Cc2cc3cc(C)cc(C)c3[nH]c2=O)cc1	7	7	23	-11	25*	-11	1	8
O=C(CN1C(=O)NC2(CCc3ccccc3C2)C1=O)Nc1ccc(F)cc1 (configuration not stated)	3	-22	-5	-2	1	-32	.	.
O=C(Nc1ccc(N2CCCC2)cc1)c1ccc(Br)o1	0	-14	-16	16	-2	12	.	.
O=C1C=C(NCc2ccc(Cl)c(Cl)c2)C2(CCCCC2)O1	15	-8	-4	-6	42*	3	10	7
Cc1ccc(C2C3=C(CC(C)(C)CC3=O)NC3=C2C(=O)c2ccccc23)cc1 (configuration not stated)	7	-43	13	-7	22*	-16	14	18*
CC(C)c1csc(CN2CCC(N3CCC(C(=O)N4CCOCC4)CC3)CC2)n1	.	-12	2	-4	4	4	.	.
COc1ccc(-c2cc(-c3n[nH]c(=S)n3-c3ccccc3Cl)[nH]n2)cc1	.	-33	-3	-19	42*	-32	47*	73*
COc1ccc(Nc2cc(C)c3ccccc3n2)cc1	.	27	-7	18	0	21	.	.
O=C(OCCN1C(=O)c2cccc3c(N4CCOCC4)ccc(c23)C1=O)c1ccc(Cl)cc1Cl	10	-20	-4	7	0	-6	.	.
CCc1ccc2[nH]c(=O)c(CN(CCN(CC)CC)C(=S)NCc3ccco3)cc2c1	.	-1	9	-31	22*	-30	14	14
COc1ccc(C(=O)Nc2ccc(Cl)cc2C(=O)NCc2ccco2)cc1OC	16	-43	3	-156	25*	-160	25*	24*
Cc1cc(C)c2c(CN3CCN(C/C=C/c4ccccc4)CC3)cc(=O)oc2c1	15	-7	-5	-27	25*	-67	16	18*
CC(C)(C)c1ccc(SCCc2ccccn2)cc1	.	25	6	-14	.	1	.	.
CC(=O)C(Sc1ncnc2sc3c(c12)CCCC3)C(C)=O	.	4	-5	3	0	-1	.	.
SMILES	NPY Y2 blocker	m-calpain inh	Tb hexokinase	NPY2 pot ag	NPY-Y1 antag	NPY-Y1 PAM-ag	NPY-Y1 ant conf	NPY-Y2 antag ct
CN(C)S(=O)(=O)c1cc(NC(=O)CN2CCN(c3ccccc3O)CC2)ccc1Cl	.	-31	-5	-14	9	11	.	.
N#CC(C#N)=C(Nc1ccc(F)cc1)SCc1cccc(Br)c1	7	-9	-4	7	20	-25	.	.
Cc1ccc(NC(=O)COC(=O)/C=C/c2c(C)nn(-c3ccc(F)cc3)c2Cl)cc1F	0	-8	1	7	6	16	.	.
Cc1nc2c(nnn2Cc2ccccc2)c(=O)[nH]1	.	-38	3	19	2	7	.	.
COC(=O)N/N=C/c1ccc(Oc2ccccc2)cc1	.	23	12	-17	-6	-18	.	.
COc1ccc(C)cc1N(C(=O)c1ccc(F)cc1)c1nc2ccccc2s1	11	34	-7	-5	22*	-19	15	10
CCOC(=O)c1ccc(Nc2nc(C(=O)OCC)nc3ccccc23)cc1	0	-27	-25	-3	2	8	.	.
Cn1c(-c2ccc3c(c2)OCO3)cnc1NCc1cccc(Cl)c1	10	26	12	-18	34*	-6	12	12
COc1ccc(N(CCCN2C(=O)c3cccc4cccc(c34)C2=O)C(=O)c2cccnc2)cc1	.	3	-24	-6	-2	19	.	.
O=C(Nc1ccc(Cl)cc1)NN1CC(=O)N(c2cccc(C(F)(F)F)c2)CC1=O	.	-22	-9	-36	.	-10	.	.
CCNc1nc(NCC)nc(SCCOC(=O)c2ccccc2)n1	2	4	9	-2	8	-23	.	.
C=CCN1C(=O)/C(=C\c2ccc(Oc3nc(N4CCOCC4)nc(N4CCOCC4)n3)c(OC)c2)SC1=S	.	-40	-7	5	1	-5	.	.
CNCC(=O)N(CC(C)C)c1c(N)n(CC(C)C)c(=O)[nH]c1=O	.	16	5	4	3	-3	.	.

Screening data deposited in PubChem by several laboratories.
